Test results reported in PMC7854864 (Cell chemical biology, 2020).
Each block holds one molecule with its values, some of them ahead of it.

Assays:
[1] = target: pure human MYC C171Y mutant protein (Homo sapiens, UniProt P01106, C186Y); experiment: Gel-based ABPP with pure C171Y mutant MYC protein; format: binding; details: 50 μM, 2 h, 37°C
Summary of the method: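 Pure human wild-type and C171Y MYC (0.3 μg in 50 μl PBS) labelled directly with alkyne probe (50 μM) for 2 h at 37 °C. Rhodamine-azide (1 μM final) attached by CuAAC, 1 h at room temperature. Samples run on reducing SDS/PAGE (4–20% gels), fixed in acetic acid/ethanol, and imaged by in-gel rhodamine fluorescence; silver stain used for loading.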

endogenous c-MYC = endogenous c-MYC (Homo sapiens, UniProt P01106); experiment: EN4-alkyne-4 enrichment of endogenous MYC in cells; format: cell-based; details: 231MFP cells, 50 μM, 4 h, in situ
endogenous c-MYC, sequence (P01106 16-454): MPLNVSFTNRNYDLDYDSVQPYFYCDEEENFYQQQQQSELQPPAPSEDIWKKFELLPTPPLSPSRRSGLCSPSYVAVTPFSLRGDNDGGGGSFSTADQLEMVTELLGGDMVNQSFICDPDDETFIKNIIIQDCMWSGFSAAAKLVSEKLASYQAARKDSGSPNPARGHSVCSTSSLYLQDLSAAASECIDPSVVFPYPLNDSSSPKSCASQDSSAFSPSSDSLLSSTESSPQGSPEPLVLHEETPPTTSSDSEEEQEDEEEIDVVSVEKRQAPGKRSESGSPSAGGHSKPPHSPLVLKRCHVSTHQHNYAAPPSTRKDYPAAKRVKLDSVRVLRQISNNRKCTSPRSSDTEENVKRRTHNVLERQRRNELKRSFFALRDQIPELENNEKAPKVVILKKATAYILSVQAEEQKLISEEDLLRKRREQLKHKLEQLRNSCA
Summary of the method: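 231MFP cells at 70% confluency exposed in situ to DMSO or 50 μM alkyne probe for 4 h. Cells lysed by sonication and lysates normalised to 3.2 mg/mL. Probe-labelled proteins conjugated by CuAAC and pulled down. c-MYC in the pulldown detected by blotting; input c-MYC and vinculin also shown. n=3 biological replicates, quantified.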

[2] = test system: MYC transcriptional activity; experiment: MYC luciferase reporter assay in HEK293T cells; format: cell-based, human; details: for activity in MYC luciferase reporter assay: dose response, Table S4
Summary of the method: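 HEK293T cells (DMEM, 10% FBS) seeded at 35,000/well and transfected with Lipofectamine 2000 (complexes formed 25 min at room temperature). Reporter: firefly luciferase driven by TATA box plus tandem E-box repeats; negative control lacked response elements. Cells treated with DMSO or test compound (50 μM screen, or dose series) for 24 h. Firefly and Renilla read; blank subtracted, Firefly:Renilla calculated per well, then normalised to vehicle. n=3.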

MYC target genes = experiment: RNA sequencing of EN4-treated 231MFP cells; format: cell-based, human; details: 50 μM, 24 h
Summary of the method: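 231MFP cells seeded in 6 cm dishes and treated with DMSO or 50 μM test compound for 24 h before RNA sequencing. Transcript changes reported as log₂ fold change of treated versus DMSO controls.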

[3] = test system: MYC transcriptional activity; experiment: MYC luciferase reporter upon JUN knockdown; format: cell-based, human; details: HEK293T, siJUN, 24 h
MIZ1 or ZBTB17 = experiment: MIZ1/ZBTB17 level with EN4 treatment; format: cell-based; details: Fig. S3f
[4] = target: C171Y mutant MYC protein (with MAX) (Homo sapiens, UniProt P01106, C186Y); experiment: MYC/MAX in vitro DNA binding with C171Y mutant MYC; format: biochemical; details: 50 μM
C171Y mutant MYC protein (with MAX), sequence (P01106 16-454 C186Y): as the sequence (P01106 16-454) above, with C171Y counted along it
Summary of the method: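 Plate-based assay adapted from a c-Myc transcription factor kit. Test compound (50 μM; diluted from 50 mM DMSO stock into dPBS) or DMSO pre-incubated with 0.2 μg pure full-length wild-type or C171Y MYC for 30 min at 37 °C. Then 0.2 μg MAX added and the mixture bound to wells coated with the E-box consensus sequence for 1 h. Bound complex detected with primary and secondary antibodies.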

C171Y FLAG-MYC = experiment: MYC luciferase reporter in HEK293T cells expressing C171Y versus WT FLAG-MYC; format: cell-based, human; details: 50 μM, 24 h
Summary of the method: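 HEK293T cells seeded at 35,000/well and co-transfected with the MYC E-box luciferase reporter plus 1 μg/well FLAG-eGFP, FLAG-wild-type or FLAG-C171Y c-MYC plasmid (site-directed mutant), using Lipofectamine 2000 at 3:1 to DNA. Treated with DMSO or 50 μM test compound for 24 h. Blank-subtracted Firefly:Renilla expressed relative to DMSO set to 1; FLAG expression checked by Western blot.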

pure human MYC protein = pure human MYC protein (Homo sapiens, UniProt P01106); experiment: Gel-based ABPP with pure MYC protein; format: binding; details: pre-incubation 30 min 37°C, then EN4-alkyne-2 50 μM 2 h
pure human MYC protein, sequence (P01106 16-454): as the sequence (P01106 16-454) above
Summary of the method: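 Pure human full-length MYC (0.3 μg in 50 μl PBS) pre-treated with DMSO or test compound for 30 min at 37 °C, then labelled with alkyne probe (50 μM) for 2 h at 37 °C. Rhodamine-azide (1 μM final) attached by CuAAC, 1 h at room temperature. Samples heated at 90 °C for 5 min in reducing Laemmli buffer, run on 4–20% gels, fixed, and read by in-gel fluorescence; silver stain used for loading.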

parental MCF10A cells = experiment: Serum-free cell survival, parental MCF10A; format: cell-based, human; details: 48 h
Summary of the method: (§1)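 MCF10A parental or MYC-overexpressing cells (maintained in DMEM/F12K with 5% horse serum, EGF, cholera toxin, insulin and hydrocortisone) seeded at 40,000/well and allowed to adhere overnight. Treated with DMSO or test compound in serum-free medium for 48 h. Fixed and stained with formalin/Hoechst 33342, then imaged. Survival normalised to the DMSO control of each line set to 1; unpaired two-tailed t-test.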

[5] = test system: 231MFP breast cancer cells; experiment: 231MFP cell proliferation; format: cell-based, human; details: 50 μM, daily treatment, 72 h
Summary of the method: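 231MFP cells (L15, 10% FBS, 37 °C, 0% CO2) seeded at 15,000/well in serum-containing L-15. Treated the next day with DMSO or test compound, with media and compound replaced daily for 72 h. Wells fixed and stained with 10% formalin plus Hoechst 33342 for 15 min at room temperature in the dark, washed and imaged. Reported as percent proliferation versus DMSO; unpaired two-tailed t-test.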

[6] = test system: MYC-transformed mammary epithelial MCF10A cells; experiment: Serum-free cell survival, MYC-expressing MCF10A; format: cell-based, human; details: 48 h
Summary of the method: as §1

[7] = target: purified recombinant human MYC/MAX complex (Homo sapiens, UniProt P01106); experiment: MYC/MAX in vitro DNA binding to E-box consensus sequence; format: biochemical
purified recombinant human MYC/MAX complex, sequence (P01106 16-454, one chain of several): as the sequence (P01106 16-454) above
Summary of the method: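 Human full-length c-MYC (0.2 μg) was pre-incubated for 30 min at 37 °C with DMSO or test compound diluted from 50 mM DMSO stock into dPBS. MAX (0.2 μg) was then added, and the mixture was transferred to wells coated with the E-box consensus sequence for 1 h binding. Bound complex was detected with primary and secondary antibodies following a commercial transcription-factor kit protocol. IC50 was derived from the dose-response.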

[8] = test system: CDK2, CDC25A and MYC protein levels; experiment: Western blotting of MYC transcriptional targets in 231MFP cells; format: cell-based, human; details: 50 μM, 36 h
Summary of the method: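 231MFP cells treated with DMSO or 50 μM test compound for 36 h, with medium and treatment replenished at 24 h. CDK2, CDC25A and MYC levels measured by Western blot with vinculin as loading control. n=3 biological replicates; blots quantified; unpaired two-tailed t-test.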

MYC = MYC (Homo sapiens, UniProt P01106); experiment: Cellular thermal shift assay; format: cell-based; details: 231MFP cells, 50 μM, 2 h
MYC, sequence (P01106 16-454): as above
Summary of the method: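 231MFP cells (L15, 10% FBS, 37 °C, 0% CO2) at 80% confluence were exposed to test compound or DMSO at 50 μM for 120 min. They were then resuspended in PBS with protease inhibitors, still containing compound or DMSO, and heated for 3 min at eight temperatures (37.0–58.0 °C). After 3 min at 25 °C, cells were freeze-thaw lysed and spun at 20,000 g. Soluble c-MYC, MAX and GAPDH were measured by Western blot densitometry, relative to DMSO.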

[9] = test system: 231MFP breast tumor xenograft; experiment: 231MFP tumor xenograft study; format: in vivo; details: 50 mg/kg ip once per day, started 14 days after implantation, SCID mice
Summary of the method: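 Female C.B17 SCID mice (6–8 weeks) received 1 × 10⁶ 231MFP cells subcutaneously in the flank, suspended in serum-free medium. From 2 weeks after implantation, vehicle (18:1:1 PBS/ethanol/PEG40) or 50 mg/kg test compound was given ip once daily. Tumour size measured weekly by calipers; unpaired two-tailed t-test.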

pure human c-JUN protein = pure human c-JUN protein (Homo sapiens, UniProt P05412); experiment: Gel-based ABPP with pure JUN protein; format: binding; details: Fig. S3b
pure human c-JUN protein, sequence (P05412 whole entry): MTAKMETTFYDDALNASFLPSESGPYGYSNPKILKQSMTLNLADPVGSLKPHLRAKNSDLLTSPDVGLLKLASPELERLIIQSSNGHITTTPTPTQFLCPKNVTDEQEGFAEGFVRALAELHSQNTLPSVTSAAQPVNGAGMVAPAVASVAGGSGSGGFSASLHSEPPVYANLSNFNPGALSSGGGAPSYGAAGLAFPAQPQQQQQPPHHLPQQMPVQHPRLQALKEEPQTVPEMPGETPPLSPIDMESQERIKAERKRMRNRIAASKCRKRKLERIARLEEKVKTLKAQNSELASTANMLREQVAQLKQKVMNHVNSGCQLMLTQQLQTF
Summary of the method: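 Recombinant pure human c-JUN (0.1 μg) was pretreated with DMSO or test compound in 25 μl PBS for 1 h at 37 °C. It was then labeled with 200 nM IA-rhodamine for 1 h at room temperature. Samples were denatured in reducing Laemmli buffer at 90 °C for 5 min, separated on 4–20% SDS/PAGE gels, fixed, and read by in-gel fluorescence.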

MAX = MAX (Homo sapiens, UniProt P61244); experiment: Cellular thermal shift assay; format: cell-based; details: 231MFP cells, 50 μM, 2 h
MAX, sequence (P01106 16-454 partner limits assumed): as the sequence (P01106 16-454) above
MAX, sequence (P61244 whole entry): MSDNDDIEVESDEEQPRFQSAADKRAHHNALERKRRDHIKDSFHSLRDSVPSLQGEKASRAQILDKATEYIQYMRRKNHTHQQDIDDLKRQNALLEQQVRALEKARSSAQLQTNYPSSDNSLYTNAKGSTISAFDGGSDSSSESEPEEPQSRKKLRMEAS
Summary of the method: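 231MFP cells at 80% confluence treated with DMSO or 50 μM test compound for 120 min, then resuspended in PBS with protease inhibitors and compound or DMSO kept present. Aliquots heated 3 min at eight temperatures (37.0–58.0 °C), held 3 min at 25 °C, lysed by three liquid-nitrogen freeze-thaw cycles and spun 20,000 g, 20 min, 4 °C. Soluble MAX measured by Western blot with GAPDH as loading control; band intensity quantified.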

pure human MYC C171Y mutant protein, sequence (P01106 16-454 C186Y): as the sequence (P01106 16-454) above, with C171Y counted along it

probe labeling of C171Y mutant MYC compared to wild-type [1]: labeling was not observed
Structure (SMILES): C#CCOc1ccc(NC(=O)c2ccc(CNC(=O)C=C)cc2)c(Oc2ccc(OCC)cc2)c1 [EN4-alkyne-2, 4-(acrylamidomethyl)-N-(2-(4-ethoxyphenoxy)-4-(prop-2-yn-1-yloxy)phenyl) benzamide]

enrichment of endogenous c-MYC versus vehicle (endogenous c-MYC): significantly enriched endogenous c-MYC
EC50 ([2]; Homo sapiens, HEK-293T, read-out: EC50 in MYC luciferase reporter assay): 1.4 µM
Structure (SMILES): C#Cc1ccc(Oc2ccc(OCC)cc2)c(NC(=O)c2ccc(CNC(=O)C=C)cc2)c1 [EN4-alkyne-4, 4-(acrylamidomethyl)-N-(2-(4-ethoxyphenoxy)-5-ethynylphenyl)benzamide]

Structure (SMILES): C=CC(=O)NCc1ccc(C(=O)Nc2ccccc2Oc2ccc(OCC)cc2)cc1 [EN4]
expression of direct MYC target genes and MYC-regulated gene targets (MYC target genes): significantly downregulated
inhibition of MYC luciferase reporter activity upon JUN knockdown compared to control cells [3]: comparable inhibitory effects
level of MYC binding partner MIZ1 or ZBTB17 (MIZ1 or ZBTB17): upregulation
inhibition of MYC/MAX DNA binding with C171Y mutant compared to wild-type MYC [4]: significantly attenuated
MYC inhibitory effect in cells expressing C171Y FLAG-MYC compared to WT FLAG-MYC (C171Y FLAG-MYC): significantly attenuated
inhibition of MYC transcriptional activity in covalent ligand screen ([2]; 50 μM, 24 h, HEK293T, Fig. 1b): strongest inhibition
competition of EN4-alkyne-2 labeling of pure MYC (pure human MYC protein): displaced the labeling of EN4-alkyne-2
cell survival of parental MCF10A cells (parental MCF10A cells): but not parental MCF10A cells
inhibition of proliferation [5]: > 90%
cell survival of MYC-transformed MCF10A cells [6]: impaired the cell survival
IC50 ([7]; read-out: 50 % inhibitory concentration (IC50) for MYC/MAX binding to the E-box response element DNA consensus sequence, dose-response, Fig. 1d, pre-incubated with MYC 30 min before MAX): 6.7 µM
MYC protein levels [8]: substantially reduced
protein levels of CDK2 and CDC25A [8]: significantly lowered
MYC thermal stability (MYC): significantly reduced MYC thermal stability
tumor growth in vivo [9]: significantly attenuated tumor growth
competition against IA-rhodamine labeling of pure JUN (pure human c-JUN protein): competition of EN4 against labeling of pure JUN protein
MAX thermal stability (MAX): reduced the thermal stability

Structure (SMILES): CCOc1ccc(Oc2ccccc2NC(=O)c2ccc(CNC(=O)CCl)cc2)cc1 [EN4–3, 4-((2-chloroacetamido)methyl)-N-(2-(4-ethoxyphenoxy)phenyl)benzamide]
activity in MYC luciferase reporter assay ([2]; HEK293T): loss of activity

Structure (SMILES): CCOc1ccc(Oc2ccccc2NC(=O)c2ccc(CNC(=O)/C=C/C(F)(F)F)cc2)cc1 [EN4–6, (E)-N-(2-(4-ethoxyphenoxy)phenyl)-4-((4,4,4-trifluorobut-2-enamido)methyl) benzamide]
activity in MYC luciferase reporter assay ([2]; HEK293T): loss of activity

Structure (SMILES): CCOc1ccc(Oc2ccccc2NC(=O)c2ccc(CNC(=O)CC)cc2)cc1 [EN4–18, N-(2-(4-ethoxyphenoxy)phenyl)-4-(propionamidomethyl)benzamide]
activity in MYC luciferase reporter assay ([2]; HEK293T): inhibited MYC luciferase reporter activity
inhibition of MYC/MAX DNA binding in vitro ([7]; Fig. S4): significantly inhibits MYC/MAX DNA binding
